Measured values reported in ChEMBL document CHEMBL1149302, “Design, synthesis, and pharmacological characterization of novel, potent NMDA receptor antagonists” (J Med Chem, 2004).
The source made the active and inactive calls. No cut-off for these calls is given here.

Legend:
[1] = molecular target: Glutamate NMDA receptor; experiment: Displacement of [3H]CGP-39653 from rat brain NMDA receptor
Procedure, shortened: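 Rat brain membranes prepared per Ransom and Stec with modifications. Binding with 2 nM [3H]CGP 39653, with bound radioactivity measured by scintillation counting. Racemates tested. Values are antilog of log mean of at least three experiments.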

[2] = Displacement of [3H]AMPA from rat cortex AMPA receptor
Procedure, shortened: (§1)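 Rat brain membranes prepared per Ransom and Stec with modifications. Radioligand binding with 5 nM [3H]AMPA, or 5 nM [3H]kainic acid in the absence of CaCl2. Bound radioactivity measured by scintillation counting. Racemates tested. Values are antilog of log mean of at least three experiments.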

[3] = Displacement of [3H]kainic acid from rat brain kainate receptor; procedure, shortened: as §1
[4] = test system: Mus musculus; experiment: Anticonvulsant activity in ip dosed DBA/2 mouse assessed as inhibition of clonic seizures; assay type: functional; conditions: DBA/2, ip
Procedure, shortened: (§2)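 Male DBA/2 mice (6-12 g, 22-26 days old) dosed ip in 100 μL/10 g. Compounds dissolved in 0.1 mM NaOH and brought to pH 7.3-7.7 with phosphate buffer; vehicle water. 45 min after dosing, a 110 dB bell sounded for 60 s or until clonic seizure onset. Seizure scoring: wild running 1, clonus 2, tonic extension 3, respiratory arrest 4. ED50 reported in μmol/kg.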

[5] = test system: Mus musculus; experiment: Anticonvulsant activity in ip dosed DBA/2 mouse assessed as inhibition of tonic extension seizures; assay type: functional; conditions: DBA/2, ip; procedure, shortened: as §2
[6] = molecular target: Metabotropic glutamate receptor 1 (Rattus norvegicus) (UniProt P23385); experiment: Activity at rat mGluR1 expressed in CHO cells at 1 mM; assay type: cell-based
Chain of Metabotropic glutamate receptor 1 (Rattus norvegicus) (P23385 19-1199 limits assumed): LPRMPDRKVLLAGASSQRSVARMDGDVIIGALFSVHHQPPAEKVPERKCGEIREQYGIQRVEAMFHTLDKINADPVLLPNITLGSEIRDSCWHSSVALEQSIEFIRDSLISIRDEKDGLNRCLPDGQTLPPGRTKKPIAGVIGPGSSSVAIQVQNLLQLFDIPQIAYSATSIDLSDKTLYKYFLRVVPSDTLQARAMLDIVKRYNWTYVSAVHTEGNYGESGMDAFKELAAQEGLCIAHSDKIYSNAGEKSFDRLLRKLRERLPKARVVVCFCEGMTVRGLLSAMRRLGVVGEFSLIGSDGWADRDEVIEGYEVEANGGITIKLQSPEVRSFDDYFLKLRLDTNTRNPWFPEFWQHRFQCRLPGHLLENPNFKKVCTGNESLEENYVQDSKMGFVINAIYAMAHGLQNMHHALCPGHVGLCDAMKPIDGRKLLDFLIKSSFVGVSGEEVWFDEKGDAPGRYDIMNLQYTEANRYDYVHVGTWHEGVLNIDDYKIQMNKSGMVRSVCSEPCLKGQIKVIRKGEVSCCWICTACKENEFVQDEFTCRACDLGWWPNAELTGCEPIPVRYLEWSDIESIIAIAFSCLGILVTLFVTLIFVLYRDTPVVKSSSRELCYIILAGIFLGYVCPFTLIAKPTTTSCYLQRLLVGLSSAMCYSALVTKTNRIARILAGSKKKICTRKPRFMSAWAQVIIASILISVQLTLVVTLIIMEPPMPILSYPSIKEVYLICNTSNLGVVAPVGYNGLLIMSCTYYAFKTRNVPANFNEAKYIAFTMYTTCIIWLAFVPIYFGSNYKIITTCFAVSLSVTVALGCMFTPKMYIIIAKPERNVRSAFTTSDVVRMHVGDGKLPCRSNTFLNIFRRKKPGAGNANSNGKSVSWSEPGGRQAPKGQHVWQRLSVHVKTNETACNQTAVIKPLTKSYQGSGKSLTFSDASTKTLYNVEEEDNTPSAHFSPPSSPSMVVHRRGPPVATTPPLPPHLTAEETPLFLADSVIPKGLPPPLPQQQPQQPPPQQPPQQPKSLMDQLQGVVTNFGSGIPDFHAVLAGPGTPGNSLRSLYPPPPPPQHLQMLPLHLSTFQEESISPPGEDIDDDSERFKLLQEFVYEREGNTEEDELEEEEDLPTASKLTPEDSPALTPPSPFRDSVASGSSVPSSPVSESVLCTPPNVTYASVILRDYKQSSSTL
Procedure, shortened: (§3)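 Rat mGluR1α, mGluR2, mGluR4a and mGluR5a each expressed in CHO cell lines. Compounds tested at 1 mM for both agonist and antagonist activity.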

[7] = molecular target: Metabotropic glutamate receptor 5 (Rattus norvegicus) (UniProt P31424); experiment: Activity at rat mGluR5a expressed in CHO cells at 1 mM; assay type: cell-based; procedure, shortened: as §3
Chain of Metabotropic glutamate receptor 5 (Rattus norvegicus) (P31424 21-1203 limits assumed): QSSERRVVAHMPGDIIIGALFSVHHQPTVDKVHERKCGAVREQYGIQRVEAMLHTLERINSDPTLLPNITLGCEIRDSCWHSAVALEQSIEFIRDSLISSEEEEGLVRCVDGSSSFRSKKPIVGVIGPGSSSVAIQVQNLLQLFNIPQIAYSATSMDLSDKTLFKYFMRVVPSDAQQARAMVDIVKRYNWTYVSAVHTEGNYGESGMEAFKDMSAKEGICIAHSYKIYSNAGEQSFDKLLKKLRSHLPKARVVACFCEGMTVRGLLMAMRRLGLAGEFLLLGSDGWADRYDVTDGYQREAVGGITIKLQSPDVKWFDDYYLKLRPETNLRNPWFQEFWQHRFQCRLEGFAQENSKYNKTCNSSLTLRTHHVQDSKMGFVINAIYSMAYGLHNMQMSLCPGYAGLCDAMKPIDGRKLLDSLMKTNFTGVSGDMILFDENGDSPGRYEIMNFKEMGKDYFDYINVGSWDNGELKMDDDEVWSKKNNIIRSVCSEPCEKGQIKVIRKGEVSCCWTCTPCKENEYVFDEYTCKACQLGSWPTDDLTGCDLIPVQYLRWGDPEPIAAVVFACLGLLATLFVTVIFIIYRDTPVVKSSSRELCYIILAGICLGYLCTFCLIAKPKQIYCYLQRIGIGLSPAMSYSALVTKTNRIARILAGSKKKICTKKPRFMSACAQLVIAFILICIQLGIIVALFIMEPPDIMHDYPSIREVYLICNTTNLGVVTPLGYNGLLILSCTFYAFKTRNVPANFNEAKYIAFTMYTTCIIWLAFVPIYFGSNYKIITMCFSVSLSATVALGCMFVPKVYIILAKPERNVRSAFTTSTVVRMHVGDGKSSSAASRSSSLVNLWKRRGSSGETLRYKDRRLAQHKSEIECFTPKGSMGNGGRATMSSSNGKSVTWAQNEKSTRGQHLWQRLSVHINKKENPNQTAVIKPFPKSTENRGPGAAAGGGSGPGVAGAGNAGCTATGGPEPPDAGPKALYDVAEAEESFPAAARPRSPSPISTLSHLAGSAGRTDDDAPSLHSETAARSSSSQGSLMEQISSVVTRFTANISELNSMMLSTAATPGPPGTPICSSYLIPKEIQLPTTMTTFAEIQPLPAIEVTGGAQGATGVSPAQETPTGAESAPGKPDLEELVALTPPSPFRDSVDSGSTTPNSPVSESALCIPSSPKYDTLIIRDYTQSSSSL

[8] = molecular target: Metabotropic glutamate receptor 2 (Rattus norvegicus) (UniProt P31421); experiment: Activity at rat mGluR2 expressed in CHO cells at 1 mM; assay type: cell-based; procedure, shortened: as §3
Chain of Metabotropic glutamate receptor 2 (Rattus norvegicus) (P31421 19-872 limits assumed): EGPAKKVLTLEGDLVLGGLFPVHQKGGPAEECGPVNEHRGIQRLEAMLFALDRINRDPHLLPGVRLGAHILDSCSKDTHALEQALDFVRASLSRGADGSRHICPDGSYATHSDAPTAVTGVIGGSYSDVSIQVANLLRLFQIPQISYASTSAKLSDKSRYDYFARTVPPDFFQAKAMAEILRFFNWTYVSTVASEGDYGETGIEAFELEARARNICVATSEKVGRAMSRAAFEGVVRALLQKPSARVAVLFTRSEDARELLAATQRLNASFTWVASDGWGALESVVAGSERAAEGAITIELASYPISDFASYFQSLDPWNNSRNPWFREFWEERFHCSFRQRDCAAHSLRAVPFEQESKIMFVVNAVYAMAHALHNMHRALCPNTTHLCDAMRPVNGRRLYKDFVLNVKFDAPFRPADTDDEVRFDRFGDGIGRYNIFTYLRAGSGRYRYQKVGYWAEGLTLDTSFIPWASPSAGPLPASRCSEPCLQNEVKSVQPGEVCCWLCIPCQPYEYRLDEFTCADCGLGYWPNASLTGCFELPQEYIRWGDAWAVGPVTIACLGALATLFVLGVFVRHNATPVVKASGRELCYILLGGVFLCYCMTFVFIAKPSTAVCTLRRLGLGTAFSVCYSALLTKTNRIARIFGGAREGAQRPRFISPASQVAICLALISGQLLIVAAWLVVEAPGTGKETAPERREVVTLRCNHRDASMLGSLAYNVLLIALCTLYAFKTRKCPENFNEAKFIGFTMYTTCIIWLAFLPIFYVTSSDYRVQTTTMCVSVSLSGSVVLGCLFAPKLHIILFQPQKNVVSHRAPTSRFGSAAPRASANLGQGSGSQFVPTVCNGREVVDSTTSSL

[9] = molecular target: Metabotropic glutamate receptor 4 (Rattus norvegicus) (UniProt P31423); experiment: Activity at rat mGluR4a expressed in CHO cells at 1 mM; assay type: cell-based; procedure, shortened: as §3
Chain of Metabotropic glutamate receptor 4 (Rattus norvegicus) (P31423 whole entry): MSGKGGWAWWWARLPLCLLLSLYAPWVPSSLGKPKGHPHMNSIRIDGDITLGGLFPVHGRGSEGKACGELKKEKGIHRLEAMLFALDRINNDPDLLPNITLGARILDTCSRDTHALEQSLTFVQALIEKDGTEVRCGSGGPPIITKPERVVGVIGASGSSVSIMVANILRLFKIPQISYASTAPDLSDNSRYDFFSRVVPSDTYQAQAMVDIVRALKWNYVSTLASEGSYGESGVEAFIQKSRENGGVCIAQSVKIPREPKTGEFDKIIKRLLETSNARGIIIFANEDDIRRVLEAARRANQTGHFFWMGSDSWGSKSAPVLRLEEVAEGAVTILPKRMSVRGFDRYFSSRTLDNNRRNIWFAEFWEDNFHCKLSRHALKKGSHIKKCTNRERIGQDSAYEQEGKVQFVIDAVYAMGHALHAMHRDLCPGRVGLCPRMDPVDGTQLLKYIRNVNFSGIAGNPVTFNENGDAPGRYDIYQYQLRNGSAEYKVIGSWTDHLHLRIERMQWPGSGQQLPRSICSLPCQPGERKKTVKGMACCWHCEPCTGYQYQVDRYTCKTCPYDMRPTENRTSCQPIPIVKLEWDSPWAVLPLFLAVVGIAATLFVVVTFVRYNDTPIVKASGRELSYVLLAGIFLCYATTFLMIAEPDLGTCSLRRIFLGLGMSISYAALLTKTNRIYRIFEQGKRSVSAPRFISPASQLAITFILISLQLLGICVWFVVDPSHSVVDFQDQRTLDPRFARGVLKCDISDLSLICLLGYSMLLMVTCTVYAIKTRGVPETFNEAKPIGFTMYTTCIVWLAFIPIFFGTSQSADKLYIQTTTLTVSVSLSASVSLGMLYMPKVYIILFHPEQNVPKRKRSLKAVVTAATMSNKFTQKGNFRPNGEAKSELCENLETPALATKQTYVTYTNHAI

[10] = Activity at NMDA receptor in rat corticle slice assessed as antagonism of 10 uM NMDA-induced response; assay type: functional
Procedure, shortened: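 Modified rat cortical wedge preparation; depolarizing responses induced by NMDA (10 μM) recorded and antagonism measured. Racemates tested. Values are antilog of the log mean of at least three individual experiments, with ±SEM on a logarithmic distribution.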

[11] = organism: Rattus norvegicus; experiment: Activity at AMPA receptor in rat cortical slice assessed as antagonism of 5 uM AMPA-induced response; assay type: functional
[12] = organism: Rattus norvegicus; experiment: Activity at Kainate receptor in rat cortical slice assessed as antagonism of 5 uM kainic acid-induced response; assay type: functional
[13] = test system: Mus musculus; experiment: Induction of sedation in DBA/2 mouse at 100 […], ip; assay type: functional, organism-based
[14] = test system: Mus musculus; experiment: Reduction of locomotor activity in DBA/2 mouse at 100 […], ip; assay type: functional, organism-based
[15] = molecular target: Glutamate NMDA receptor; experiment: Displacement of [3H]CPP from rat brain NMDA receptor

Ki [1] [µM] | IC50 [2] [µM] | IC50 [3] [µM] | Activity [6] | Activity [7] | Activity [8] | Activity [9] | IC50 [10] [µM] | Activity [11] | Activity [12] | Ki [15] [µM] | SMILES | ED50 [4] [µmol/kg] | ED50 [5] [µmol/kg] | Activity [13] | Activity [14]
0.37 | > 100 | > 100 | – | – | – | – | – | – | – | – | N[C@@]1(C(=O)O)C[C@@H]2ON=C(C(=O)O)[C@@H]2C1 (racemic) | 28 | 22 | – | –
> 100 | > 100 | > 100 | inactive | inactive | inactive | inactive | – | – | – | – | CC1(C)ON=C(C(=O)O)[C@H]1C[C@@H](N)C(=O)O (relative stereo) | – | – | – | –
79 | 12 | > 100 | inactive | inactive | inactive | inactive | – | – | – | – | CC1(C)ON=C(C(=O)O)[C@H]1C[C@H](N)C(=O)O (relative stereo) | – | – | – | –
0.21 | > 100 | > 100 | inactive | inactive | inactive | inactive | 14.2 | inactive | inactive | – | N[C@@H](C[C@@H]1CC(C(=O)O)=NO1)C(=O)O (relative stereo) | 17.9 | 13.9 | Active | Active
0.96 | > 100 | > 100 | inactive | inactive | inactive | inactive | – | – | – | – | N[C@H](C[C@@H]1CC(C(=O)O)=NO1)C(=O)O (relative stereo) | 29.9 | 19.7 | – | –
– | – | – | – | – | – | – | – | – | – | 0.04 | O=C(O)C1CN(C/C=C/P(=O)(O)O)CCN1 (single isomer, unassigned; (-)) | 3.5 | 1.3 | – | –
– | – | – | – | – | – | – | – | – | – | – | O=C1NC(=O)C(c2ccccc2)(c2ccccc2)N1 [PHENYTOIN] | 9.1 | 7.3 | – | –
